{"source": "ChEMBL document CHEMBL1799956", "about": "“Convergent synthesis and biological evaluation of 2-amino-4-(3',4',5'-trimethoxyphenyl)-5-aryl thiazoles as microtubule targeting agents” (J Med Chem, 2011)", "key": {"HL-60": {"system": "HL-60", "assay": "Antiproliferative activity against human HL60 cells assessed as growth inhibition after 72 hrs by MTT assay", "format": "functional, cell-based", "conditions": "HL-60, 72 h"}, "K562": {"system": "K562", "assay": "Antiproliferative activity against human K562 cells assessed as growth inhibition after 72 hrs by MTT assay", "format": "functional, cell-based", "conditions": "K562, 72 h"}, "LoVo": {"system": "LoVo", "assay": "Antiproliferative activity against human LoVo cells assessed as growth inhibition after 72 hrs by MTT assay", "format": "functional, cell-based"}, "Tubulin (Homo sapiens) [1]": {"target": "T1, Tubulin (Homo sapiens) (UniProt P68371+Q9H4B7+P0DPH7+P68366+Q13509+Q71U36+P04350+Q3ZCM7+P07437+P68363+Q9BQE3+Q6PEY2+Q13885+Q9BVA1+Q9BUF5)", "assay": "Induction of microtubule disassembly with spherical morphology in human HeLa cells at 10 nM after 48 hrs using DAPI-staining by fluorescence microscopy", "format": "cell-based", "method_in_brief": "(§1)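 HeLa cells were exposed to 10 or 100 nM compound for 24 or 48 h, then fixed. Microtubules were stained with FITC-conjugated anti-β-tubulin antibody and imaged by confocal/fluorescence microscopy at 60× magnification.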"}, "Tubulin (Homo sapiens) [2]": {"target": "T1, Tubulin (Homo sapiens)", "assay": "Induction of microtubule disassembly in human HeLa cells assessed as complete loss of microtubules at 100 nM after 48 hrs using DAPI-staining by fluorescence microscopy", "format": "cell-based", "method_in_brief": "as §1"}, "Jurkat [3]": {"system": "Jurkat", "assay": "Cell cycle arrest in human Jurkat cells assessed as increase of cell population at G2/M phase after 24 hrs using propidium iodide staining by flow cytometry", "format": "functional, cell-based"}, "HeLa [4]": {"system": "HeLa", "assay": "Cell cycle arrest in human HeLa cells assessed as decrease of cell population at G1 phase at 1 to 100 nM after 24 hrs using propidium iodide staining by flow cytometry", "format": "functional, cell-based"}, "HeLa [5]": {"system": "HeLa", "assay": "Cell cycle arrest in human HeLa cells assessed as decrease of cell population at S phase at 100 nM after 24 hrs using propidium iodide staining by flow cytometry", "format": "functional, cell-based"}, "Jurkat [6]": {"system": "Jurkat", "assay": "Cell cycle arrest in human Jurkat cells assessed as decrease of cell population at S phase at 100 nM after 24 hrs using propidium iodide staining by flow cytometry", "format": "functional, cell-based"}, "HeLa [7]": {"system": "HeLa", "assay": "Cell cycle arrest in human HeLa cells assessed as increase of cell population at G2/M phase at 1 to 100 nM after 48 hrs using propidium iodide staining by flow cytometry", "format": "functional, cell-based"}, "Jurkat [8]": {"system": "Jurkat", "assay": "Cell cycle arrest in human Jurkat cells assessed as decrease of cell population at G1 phase at 1 to 100 nM after 48 hrs using propidium iodide staining by flow cytometry", "format": "functional, cell-based"}, "HeLa [9]": {"system": "HeLa", "assay": "Cell cycle arrest in human HeLa cells assessed as decrease of cell population at S phase at 1 to 100 nM after 48 hrs using propidium iodide staining by flow cytometry", "format": "functional, cell-based"}, "Jurkat [10]": {"system": "Jurkat", "assay": "Cell cycle arrest in human Jurkat cells assessed as decrease of cell population at S phase at 1 to 100 nM after 48 hrs using propidium iodide staining by flow cytometry", "format": "functional, cell-based"}, "HeLa [11]": {"system": "HeLa", "assay": "Induction of cell cycle arrest at G2/M phase in human HeLa cells assessed as increase in cyclin B1 expression after 24 to 48 hrs by Western blot analysis", "format": "functional, cell-based", "method_in_brief": "(§2)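 Immunoblot of HeLa lysates after 24 or 48 h of compound treatment at the indicated concentrations. Probed for cyclin B1, p-Cdc2 Y15 and Cdc25c. Slower-migrating Cdc25c bands were taken as a change in phosphorylation.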"}, "HeLa [12]": {"system": "HeLa", "assay": "Induction of cell cycle arrest at G2/M phase in human HeLa cells assessed as decrease in phosphorylated Cdc2(Y15) expression at 10 to 100 nM after 48 hrs by Western blot analysis", "format": "functional, cell-based", "method_in_brief": "as §2"}, "HeLa [13]": {"system": "HeLa", "assay": "Induction of cell cycle arrest at G2/M phase in human HeLa cells assessed as decrease in Cdc25C expression at 100 nM after 48 hrs by Western blot analysis", "format": "functional, cell-based", "method_in_brief": "as §2"}, "HeLa [14]": {"system": "HeLa", "assay": "Induction of apoptosis in human HeLa cells assessed as increase in propidium iodide-positive cells after 48 hrs by annexin-V-FITC and propidium iodide staining based flow cytometry", "format": "functional, cell-based", "method_in_brief": "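Biparametric flow cytometry after annexin-V immunolabelling plus propidium iodide, separating live, early apoptotic, late apoptotic and necrotic cells; HeLa incubated for 24 or 48 h.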"}, "HeLa [15]": {"system": "HeLa", "assay": "Induction of apoptosis in human HeLa cells assessed as increase in mitochondrial ROS production at 100 nM after 48 hrs using hydroethidine staining by flow cytometry", "format": "functional, cell-based"}, "HeLa [16]": {"system": "HeLa", "assay": "Induction of apoptosis in human HeLa cells assessed as no change in mitochondrial potential at 100 nM after 48 hrs using JC-1 staining by flow cytometry", "format": "functional, cell-based"}, "HeLa [17]": {"system": "HeLa", "assay": "Induction of apoptosis in human HeLa cells assessed as decrease in Bcl2 expression at […] after 24 hrs by Western blot analysis", "format": "functional, cell-based", "method_in_brief": "(§3)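 Treated HeLa whole-cell lysates separated by SDS-PAGE and immunoblotted for PARP cleavage, Bcl-2, Bax, pro-caspase-9 and pro-caspase-2.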"}, "HeLa [18]": {"system": "HeLa", "assay": "Induction of apoptosis in human HeLa cells assessed as decrease in Bax expression at […] after 24 hrs by Western blot analysis", "format": "functional, cell-based", "method_in_brief": "as §3"}, "HeLa [19]": {"system": "HeLa", "assay": "Induction of apoptosis in human HeLa cells assessed as decrease in Bax expression at […] after 48 hrs by Western blot analysis", "format": "functional, cell-based", "method_in_brief": "as §3"}, "HeLa [20]": {"system": "HeLa", "assay": "Induction of apoptosis in human HeLa cells assessed as DNA condensation at 10 uM after 24 to 48 hrs using Giemsa's staining by microscopic analysis", "format": "functional, cell-based", "method_in_brief": "(§4)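 HeLa treated 48 h, Giemsa stained and examined by light microscopy at 60× magnification.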"}, "HeLa [21]": {"system": "HeLa", "assay": "Induction of apoptosis in human HeLa cells assessed as DNA condensation at 100 uM after 24 to 48 hrs using Giemsa's staining by microscopic analysis", "format": "functional, cell-based", "method_in_brief": "as §4"}, "HeLa [22]": {"system": "HeLa", "assay": "Induction of apoptosis in human HeLa cells assessed as abnormal mitotic figures at 10 uM after 24 to 48 hrs using Giemsa's staining by microscopic analysis", "format": "functional, cell-based", "method_in_brief": "as §4"}, "HeLa [23]": {"system": "HeLa", "assay": "Induction of apoptosis in human HeLa cells assessed as multinucleation at 100 uM after 24 to 48 hrs using Giemsa's staining by microscopic analysis", "format": "functional, cell-based", "method_in_brief": "(§5)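 Giemsa staining, then light-microscope examination of cell morphology. HeLa and Jurkat cells were exposed to compound for 24 and 48 h. Magnification 60×.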"}, "Jurkat [24]": {"system": "Jurkat", "assay": "Induction of apoptosis in human Jurkat cells assessed as DNA condensation at 10 uM after 24 to 48 hrs using Giemsa's staining by microscopic analysis", "format": "functional, cell-based", "method_in_brief": "as §5"}, "Jurkat [25]": {"system": "Jurkat", "assay": "Induction of apoptosis in human Jurkat cells assessed as formation of large cells at 10 uM after 24 to 48 hrs using Giemsa's staining by microscopic analysis", "format": "functional, cell-based", "method_in_brief": "as §5"}, "HeLa [26]": {"system": "HeLa", "assay": "Induction of apoptosis in human HeLa cells assessed as reduction in p53 expression at […] after 48 hrs by Western blot analysis", "format": "functional, cell-based", "method_in_brief": "(§6)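 Western blot of HeLa whole-cell lysates, separated by SDS-PAGE and probed with antibodies to p-γH2AX Ser139, p53 and p21waf/cip1. Cells were treated at the indicated concentrations for 24 or 48 h.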"}, "HeLa [27]": {"system": "HeLa", "assay": "Induction of apoptosis in human HeLa cells assessed as reduction in p21 expression at […] after 48 hrs by Western blot analysis", "format": "functional, cell-based", "method_in_brief": "as §6"}, "CCRF-CEM": {"system": "CCRF-CEM", "assay": "Fold resistance, ratio of IC50 for human vinblastine-resistant CEM/VBL100 cells overexpressing P-gp to IC50 for human CEM cells", "format": "functional", "method_in_brief": "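Fold resistance taken as the ratio of IC50 in the resistant line to IC50 in the parental line, each IC50 from dose-response curves of at least three independent experiments.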"}}, "note": "Active and inactive are the calls of the source. The calls are words filed in the database; no cut-off is given here.", "data": [{"smiles": "CCOc1ccc(-c2sc(N)nc2-c2cc(OC)c(OC)c(OC)c2)cc1", "values": [{"measurement": "IC50", "setting": "HL-60", "value": 900, "unit": "pM"}, {"measurement": "IC50", "setting": "K562", "value": 70, "unit": "pM"}, {"measurement": "IC50", "setting": "LoVo", "value": 700, "unit": "pM"}, {"measurement": "Activity", "setting": "Tubulin (Homo sapiens) [1]", "value": "Active"}, {"measurement": "Activity", "setting": "Tubulin (Homo sapiens) [2]", "value": "Active"}, {"measurement": "Activity", "setting": "Jurkat [3]", "value": "Dose-dependent effect"}, {"measurement": "Activity", "setting": "HeLa [4]", "value": "Active"}, {"measurement": "Activity", "setting": "HeLa [5]", "value": "Active"}, {"measurement": "Activity", "setting": "Jurkat [6]", "value": "Active"}, {"measurement": "Activity", "setting": "HeLa [7]", "value": "Active"}, {"measurement": "Activity", "setting": "Jurkat [8]", "value": "Active"}, {"measurement": "Activity", "setting": "HeLa [9]", "value": "Active"}, {"measurement": "Activity", "setting": "Jurkat [10]", "value": "Active"}, {"measurement": "Activity", "setting": "HeLa [11]", "value": "Dose-dependent effect"}, {"measurement": "Activity", "setting": "HeLa [12]", "value": "Active"}, {"measurement": "Activity", "setting": "HeLa [13]", "value": "Active"}, {"measurement": "Activity", "setting": "HeLa [14]", "value": "Active"}, {"measurement": "Activity", "setting": "HeLa [15]", "value": "Active"}, {"measurement": "Activity", "setting": "HeLa [16]", "value": "inactive"}, {"measurement": "Activity", "setting": "HeLa [17]", "value": "inactive"}, {"measurement": "Activity", "setting": "HeLa [18]", "value": "inactive"}, {"measurement": "Activity", "setting": "HeLa [19]", "value": "Active"}, {"measurement": "Activity", "setting": "HeLa [20]", "value": "Active"}, {"measurement": "Activity", "setting": "HeLa [21]", "value": "Active"}, {"measurement": "Activity", "setting": "HeLa [22]", "value": "Active"}, {"measurement": "Activity", "setting": "HeLa [23]", "value": "Active"}, {"measurement": "Activity", "setting": "Jurkat [24]", "value": "Active"}, {"measurement": "Activity", "setting": "Jurkat [25]", "value": "Active"}, {"measurement": "Activity", "setting": "HeLa [26]", "value": "Active"}, {"measurement": "Activity", "setting": "HeLa [27]", "value": "Active"}, {"measurement": "Ratio IC50", "setting": "CCRF-CEM", "value": 0.9}]}]}
